Published values of several laboratories.
Protocols differ between the studies behind these lines.
ABL1 F317I phosphorylated: Tyrosine-protein kinase ABL1, phosphorylated (ABL1, Homo sapiens, UniProt P00519, F317I)
ABL1 Y253F: Tyrosine-protein kinase ABL1 (ABL1, Homo sapiens, UniProt P00519, Y253F)
ABL1 T315I phosphorylated: Tyrosine-protein kinase ABL1, phosphorylated (ABL1, Homo sapiens, UniProt P00519, T315I)
ABL1 phosphorylated: Tyrosine-protein kinase ABL1, phosphorylated (ABL1, Homo sapiens, UniProt P00519)
ABL1 E255K: Tyrosine-protein kinase ABL1 (ABL1, Homo sapiens, UniProt P00519, E255K)
ABL1 Q252H phosphorylated: Tyrosine-protein kinase ABL1, phosphorylated (ABL1, Homo sapiens, UniProt P00519, Q252H)
ABL1 E255K phosphorylated: Tyrosine-protein kinase ABL1, phosphorylated (ABL1, Homo sapiens, UniProt P00519, E255K)
ABL1 Q252H: Tyrosine-protein kinase ABL1 (ABL1, Homo sapiens, UniProt P00519, Q252H)
ABL1 F317L phosphorylated: Tyrosine-protein kinase ABL1, phosphorylated (ABL1, Homo sapiens, UniProt P00519, F317L)
ABL1 Y253F phosphorylated: Tyrosine-protein kinase ABL1, phosphorylated (ABL1, Homo sapiens, UniProt P00519, Y253F)
ABL1 F317L non-phosphorylated: Tyrosine-protein kinase ABL1, non-phosphorylated (ABL1, Homo sapiens, UniProt P00519, F317L)

Structure (SMILES) | target | read-out | method | tested at | remaining binding
O=C(O)[C@H]1[C@H](Cn2nnc3ccccc3c2=O)CC[C@@H]1C(=O)c1ccc(OCCC2CCOCC2)cc1 | ABL1 F317I phosphorylated | binding | – | 1 µM | 100%
c1cnn2ncc(-c3ccnc(N4CCC45COC5)n3)c2c1 | ABL1 Y253F | binding | – | 1 µM | 59%
COC(=O)Nc1nc2ccc(C(=O)c3ccccc3)cc2[nH]1 | ABL1 T315I phosphorylated | cell-free assay | competition with immobilised ligand | 10 µM | 3.2%
Cn1cc(Cl)c2c(Oc3c(F)cc(Nc4cc(Cl)nc(N)n4)cc3F)ccnc21 | Tyrosine-protein kinase ABL1, non-phosphorylated (ABL1, Homo sapiens, UniProt P00519, F317I) | binding | competition with immobilised ligand | 0.1 µM | 93%
c1cncc(-c2cccc(Nc3nccc(NC4CCCCC4)n3)c2)c1 | ABL1 phosphorylated | binding | competition with immobilised ligand | 10 µM | 32%
COc1cnc(Nc2cccc(S(N)(=O)=O)c2)nc1N1CCN(c2ccccc2)CC1 | Tyrosine-protein kinase ABL1, phosphorylated (ABL1, Homo sapiens, UniProt P00519, M351T) | binding | competition with immobilised ligand | 1 µM | 98%
CN(C)c1ncc(F)c(-c2cnn3ncccc23)n1 | ABL1 phosphorylated | binding | – | 1 µM | 82%
O=C(c1ccc(Nc2ncc(Cl)c(-c3ccc(Cl)s3)n2)cc1)N1CCC(N2CCCC2)CC1 | ABL1 T315I phosphorylated | binding | competition with immobilised ligand | 1 µM | 1.1%
F[C@@H]1CCN(c2nccc(-c3cnn4ncccc34)n2)C1 | ABL1 E255K | binding | – | 1 µM | 100%
CN1CCN(c2ccc(Nc3nccc(-c4cccc([N+](=O)[O-])c4)n3)cc2C(F)(F)F)CC1 | ABL1 E255K | binding | – | 10 µM | 5.8%
CC(=O)N1CCC(c2ccc(C(=O)NC(=N)N)cc2C(F)(F)F)CC1 | ABL1 Q252H phosphorylated | cell-free assay | competition with immobilised ligand | 1 µM | 100%
O=C(NCCCN1CCOCC1)c1ccc(Nc2ncc(Cl)c(-c3ccc(Cl)s3)n2)cc1 | Tyrosine-protein kinase ABL1, non-phosphorylated (ABL1, Homo sapiens, UniProt P00519) | binding | competition with immobilised ligand | 1 µM | 26%
CNC(=O)[C@@H]1CC[C@@H](n2c(-c3ccc4cnccc4c3)nc3ccc(C(=O)NCc4cccc(C(N)=O)c4)cc32)C1 | ABL1 T315I phosphorylated | binding | competition with immobilised ligand | 1 µM | 100%
C[C@@H](c1ccc(-n2cnc3c(N)ncnc32)cc1)N1CCc2nn(C)c(Cc3ccccc3)c2C1=O | ABL1 Q252H phosphorylated | binding | competition with immobilised ligand | 0.1 µM | 72%
C[C@@H]1CCN(c2nccc(-c3cnn4ncccc34)n2)C1 | Tyrosine-protein kinase ABL1 (ABL1, Homo sapiens, UniProt P00519, H396P) | binding | – | 1 µM | 79%
Nc1c(C(=O)NCc2ccc(C(=O)NCCCC3CCCCC3)cc2)cnn1-c1ccccc1 | ABL1 Q252H phosphorylated | cell-free assay | competition with immobilised ligand | 0.1 µM | 98%
COc1ncc2cc3ccccc3nc2c1C#N | Tyrosine-protein kinase ABL1, non-phosphorylated (ABL1, Homo sapiens, UniProt P00519, H396P) | cell-free assay | competition with immobilised ligand | 5 µM | 100%
CN1CCN(c2ccc(Nc3nccc(-c4ccccc4)n3)cc2C(F)(F)F)CC1 | ABL1 E255K | binding | – | 10 µM | 22%
CC(C)(C)c1ccc(-c2nc(CBr)nn2-c2cccc(O)c2)cc1 | ABL1 T315I phosphorylated | cell-free assay | competition with immobilised ligand | 10 µM | 82%

Structure (SMILES) | target | read-out | method | tested at | remaining binding
O=C(NCC1CCOCC1)c1n[nH]cc1NC(=O)c1c(F)cccc1F | ABL1 E255K phosphorylated | binding | competition with immobilised ligand | 1 µM | 88%
CN(c1nccc(-c2cnn3ncccc23)n1)C1CC1 | ABL1 Q252H | binding | – | 1 µM | 100%
CC(=O)Nc1c(C(C)=O)c(=O)n(C)c2nc(-c3ccc(Cl)cc3Cl)c(-c3ccc(Cl)cc3)cc12 | ABL1 F317L phosphorylated | cell-free assay | competition with immobilised ligand | 1 µM | 100%
Nc1ncc2c(n1)-c1c([nH]c3ccc(C#CC4CC4)cc13)CCCC2 | ABL1 Q252H phosphorylated | binding | competition with immobilised ligand | 1 µM | 94%
N[C@H]1CCN(c2nccc(-c3cnn4ncccc34)n2)C1 | Tyrosine-protein kinase ABL1 (ABL1, Homo sapiens, UniProt P00519, T315I) | binding | – | 1 µM | 88%
C=CC(=O)N1CCC(C(=O)NCC(=O)N2CCN(c3nc(-c4cnc(N)nc4C(F)F)nc(N4CCOCC4)n3)CC2)CC1 | ABL1 F317I phosphorylated | binding | competition with immobilised ligand | 1 µM | 94%
Cc1cnc(Nc2ccc(C(=O)N3CCC(N4CCCC4)CC3)cc2)nc1-c1cc2ccccc2s1 | ABL1 Y253F phosphorylated | binding | competition with immobilised ligand | 1 µM | 0.6%
CN(CCCC(F)(F)F)c1nccc(-c2cnn3ncccc23)n1 | ABL1 Y253F | binding | – | 1 µM | 89%
CS(=O)(=O)N1CCCC(NC(=O)[C@H](CCC2CCCCC2)NC(=O)c2ccc(CNC(=O)c3cnc4ccccn34)cc2)C1 (stereo partly shown) | ABL1 Y253F phosphorylated | cell-free assay | competition with immobilised ligand | 0.1 µM | 76%
O=C(c1ccc(Nc2ncc(Cl)c(-c3cc4ccccc4s3)n2)cc1)N1CCC(N2CCCC2)CC1 | ABL1 phosphorylated | binding | competition with immobilised ligand | 1 µM | 26%
CCN1CCN(Cc2ccc(C(=O)Nc3ccc(C)c(Oc4ccc5c(c4)CC(=O)N5)c3)cc2C(F)(F)F)CC1 | ABL1 E255K phosphorylated | binding | competition with immobilised ligand | 1 µM | 74%
O=C(Nc1c[nH]nc1C(=O)NC1CCNCC1)c1cc(F)cc(F)c1 | ABL1 F317L non-phosphorylated | binding | competition with immobilised ligand | 1 µM | 100%
COc1cnc(Nc2cccc(S(N)(=O)=O)c2)nc1N1CCN(c2ccccc2)C(=O)C1 | Tyrosine-protein kinase ABL1, phosphorylated (ABL1, Homo sapiens, UniProt P00519, H396P) | binding | competition with immobilised ligand | 1 µM | 97%
O=C(NCCCN1CCOCC1)c1ccc(Nc2nccc(-c3cc4ccccc4s3)n2)cc1 | ABL1 phosphorylated | binding | competition with immobilised ligand | 1 µM | 37%
CCS(=O)(=O)c1cc2cc(C[C@](O)(CC(C)(C)c3ccc(F)cc3C(N)=O)C(F)(F)F)[nH]c2cn1 | ABL1 F317L phosphorylated | cell-free assay | competition with immobilised ligand | 1 µM | 90%
O=C(c1ccc(Nc2nccc(-c3cc4ccccc4s3)n2)cc1)N1CCC(N2CCCC2)CC1 | ABL1 F317L non-phosphorylated | binding | competition with immobilised ligand | 1 µM | 78%
CCOCCn1cc(C(=O)Nc2ccc(-n3nc(-c4cccnc4)cc3C(F)(F)F)cn2)ccc1=O | ABL1 T315I phosphorylated | cell-free assay | competition with immobilised ligand | 1 µM | 96%
Cc1cnn2ncc(-c3ccnc(N(C)C)n3)c2c1 | ABL1 Q252H | binding | – | 1 µM | 100%
